This note sets out measurements from ChEMBL document CHEMBL1145016, “Synthesis and antitumor activity of conjugates of muramyldipeptide or normuramyldipeptide with hydroxyacridine/acridone derivatives” (J Med Chem, 2003).

Calls of active or inactive are those of the source.

Data set [1] deals with MCF7. The data set is described as follows: Tested for cytotoxicity of compound against MCF-7 (breast) cell line; IA means inactive. Conditions: Homo sapiens. Type of data set: functional, cell-based.
Data set [2] has as its system NCI-H460. As to the kind of experiment: Tested for cytotoxicity of compound against NCI-H460 (lung)cell line; IA means inactive. Format: functional, cell-based. Conditions: Homo sapiens.
Data set [3] concerns SF-268. The data set is described as follows: Tested for cytotoxicity of compound against SF-268 (CNS) cell line; IA means inactive. Format: functional, cell-based. Conditions: Homo sapiens.
For data set [4], the system named is Mus musculus. As to the kind of experiment: Evaluated in vivo for percent growth delay in mice at 0.67 mg/kg for 12 days by intraperitoneal treatment on COLO 205 colon cell line. Format: functional.
Data set [5] relates to Mus musculus. As to the kind of experiment: Evaluated in vivo for percent growth delay in mice at 1.50 mg/kg for 10 days by intraperitoneal treatment on UACC-62 melanoma cell line. Format: functional. Conditions: dose 1.5 mg/kg.
Data set [6] relates to Mus musculus. The data set is described as follows: Evaluated in vivo for percent growth delay in mice at 1.80 mg/kg for 24 (38) days by intravenous treatment on MDA-MB-435 breast cell line. Format: functional. Conditions: dose 1.8 mg/kg.
Data set [7] concerns Mus musculus. As to the kind of experiment: Evaluated in vivo for percent growth delay in mice at 0.90 mg/kg for 5 days by intraperitoneal treatment on HCT-15 colon cell line. Conditions: dose 0.9 mg/kg. Format: functional.
Data set [8] deals with Mus musculus. The data set is described as follows: Evaluated in vivo for percent of tumor weight in treated/control of mice at 0.67 mg/kg for 12 days by intraperitoneal treatment on COLO 205 colon cell line. Format: functional.
In data set [9] the test system is Mus musculus. The data set is described as follows: Evaluated in vivo for percent of tumor weight in treated/control of mice at 0.90 mg/kg for 5 days by intraperitoneal treatment on HCT-15 colon cell line. Conditions: dose 0.9 mg/kg. Type of data set: functional.
Data set [10] has as its system Mus musculus. The data set is described as follows: Evaluated in vivo for percent of tumor weight in treated/control of mice at 0.90 mg/kg for 7 days by intraperitoneal treatment on RXF-393 renal cell line. Type of data set: functional. Conditions: dose 0.9 mg/kg.
For data set [11], the system named is Mus musculus. As to the kind of experiment: Evaluated in vivo for percent of tumor weight in treated/control of mice at 1.00 mg/kg for 7 days by intraperitoneal treatment on AS283 lymphoma cell line. Type of data set: functional.
The test system of data set [12] is Mus musculus. As to the kind of experiment: Evaluated in vivo for percent of tumor weight in treated/control of mice at 1.34 mg/kg for 7 days by intraperitoneal treatment on NCI-H460 non-small cell lung cell line. Format: functional.
The test system of data set [13] is Mus musculus. As to the kind of experiment: Evaluated in vivo for percent of tumor weight in treated/control of mice at 1.50 mg/kg for 10 days by intraperitoneal treatment on UACC-62 melanoma cell line. Type of data set: functional. Conditions: dose 1.5 mg/kg.
For data set [14], the system named is Mus musculus. As to the kind of experiment: Evaluated in vivo for percent growth delay in mice at 0.90 mg/kg for 7 days by intraperitoneal treatment on RXF-393 renal cell line. Type of data set: functional. To be noted: dose 0.9 mg/kg.
For data set [15], the system named is Mus musculus. As to the kind of experiment: Evaluated in vivo for percent growth delay in mice at 1.00 mg/kg for 7 days by intraperitoneal treatment on AS283 lymphoma cell line. Format: functional.
Data set [16] has as its system Mus musculus. The data set is described as follows: Evaluated in vivo for percent growth delay in mice at 1.34 mg/kg for 7 days by intraperitoneal treatment on NCI-H460 non-small cell lung cell line. Type of data set: functional.
Data set [17] has as its system Mus musculus. As to the kind of experiment: Evaluated in vivo for toxic deaths of mice at 0.67 mg/kg for 12 days by intraperitoneal treatment on COLO 205 colon cell line. Format: toxicity, organism-based. Conditions: ip, 288 h. More on the design: dose 0.67 mg/kg, route intraperitoneal. In short, it runs like this: (§1)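 Nude mice carrying subcutaneous human tumor xenografts, tested at NCI Bethesda; compound given on the stated schedule, intraperitoneally (IP) or intravenously (IV). Three dose levels were tested, and the table reports only the optimal one. Toxic deaths are scored per treatment group alongside tumor weight end points.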

The subject of data set [18] is Mus musculus. As to the kind of experiment: Evaluated in vivo for toxic deaths of mice at 0.90 mg/kg for 5 days by intraperitoneal treatment on HCT-15 colon cell line. Format: toxicity, organism-based. Details: dose 0.9 mg/kg, route intraperitoneal. Conditions: ip, 0.9 mg/kg, 120 h. In short, it runs like this: as §1
In data set [19] the test system is Mus musculus. The data set is described as follows: Evaluated in vivo for percent of tumor weight in treated/control of mice at 1.80 mg/kg for 24 (38) days by intravenous treatment on MDA-MB-435 breast cell line. Type of data set: functional. To be noted: dose 1.8 mg/kg.
Data set [20] has as its system Mus musculus. As to the kind of experiment: Evaluated in vivo for toxic deaths of mice at 0.90 mg/kg for 7 days by intraperitoneal treatment on RXF-393 renal cell line. Type of data set: toxicity, organism-based. More on the design: dose 0.9 mg/kg, route intraperitoneal. To be noted: ip, 0.9 mg/kg, 168 h. In short, it runs like this: as §1
Data set [21] concerns Mus musculus. As to the kind of experiment: Evaluated in vivo for toxic deaths of mice at 1.34 mg/kg for 7 days by intraperitoneal treatment on NCI-H460 non-small cell lung cell line. Type of data set: toxicity, organism-based. More on the design: dose 1.34 mg/kg, route intraperitoneal. Conditions: ip, 168 h. In short, it runs like this:
as §1

Data set [22] concerns Mus musculus. The data set is described as follows: Evaluated in vivo for toxic deaths of mice at 1.50 mg/kg for 10 days by intraperitoneal treatment on UACC-62 melanoma cell line. Format: toxicity, organism-based. Details: dose 1.5 mg/kg, route intraperitoneal. Conditions: ip, 1.5 mg/kg, 240 h. In short, it runs like this: as §1
For data set [23], the system named is Mus musculus. As to the kind of experiment: Evaluated in vivo for toxic deaths of mice at 1.80 mg/kg for 24 (38) days by intravenous treatment on MDA-MB-435 breast […] cell line. Format: toxicity, organism-based. Details: dose 1.8 mg/kg, route intravenous. Conditions: 1.8 mg/kg. Put shortly:
as §1

Data set [24] can be described thus: Tested for cytotoxicity (lethal concentration) of compound, activity expressed as MID log LC50. Type of data set: functional. In short, it runs like this:
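MID is the calculated mean of LC50 concentrations (M) across the cell line panel, where LC50 is the half-lethal concentration. It is reported as a log value.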

A short description of data set [25]: Evaluated in vivo for intraperitoneal score in hallow fiber assay. Type of data set: functional. In short, it runs like this: (§2)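 NCI hollow fiber preliminary in vivo assay; scores recorded separately for intraperitoneal (ip) and subcutaneous (sc) fiber implantation sites, with an activity criterion applied (Y/N). Procedure detailed in prior work.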
A short description of data set [26]: Evaluated in vivo for intraperitoneal + subcutaneous score in hallow fiber assay. Type of data set: functional. Put shortly:
as §2

The nature of data set [27]: Evaluated in vivo for subcutaneous score in hallow fiber assay. Format: functional. Put shortly: as §2
Data set [28] relates to Mus musculus. The data set is described as follows: Evaluated in vivo for toxic deaths of mice at 1.00 mg/kg for 7 days by intraperitoneal treatment on AS283 lymphoma cell line. More on the design: dose 1 mg/kg, route intraperitoneal. To be noted: ip, 168 h. Format: toxicity, organism-based. Put shortly: as §1
The subject of data set [29] is MCF7. The data set is described as follows: Tested for cytotoxicity of compound against MCF-7 (breast) cell line; Compound was active. Type of data set: functional, cell-based. To be noted: Homo sapiens.
In data set [30] the test system is NCI-H460. As to the kind of experiment: Tested for cytotoxicity of compound against NCI-H460 (lung)cell line; Compound was active. Format: functional, cell-based. To be noted: Homo sapiens.
Data set [31] concerns SF-268. As to the kind of experiment: Tested for cytotoxicity of compound against SF-268 (CNS) cell line; Compound was active. Conditions: Homo sapiens. Format: functional, cell-based.

As to `CC(=O)N[C@@H]1[C@H](OCc2ccccc2)OC(CO)C(O)[C@H]1OC(C)C(=O)N[C@H](C)C(=O)N[C@H](CCC(=O)OCCNC(=O)c1cccc2cc3ccccc3nc12)C(N)=O` (stereo partly specified), the IA entry in data set [1], in data set [2] and in data set [3] was “inactive” throughout.

Take `CC(=O)N[C@@H]1[C@H](OCc2ccccc2)OC(CO)C(O)[C@H]1OC(C)C(=O)N[C@H](C)C(=O)N[C@H](CCC(=O)OCCNc1c2ccccc2nc2cccc([N+](=O)[O-])c12)C(N)=O` (stereo partly specified): the “Growth delay (T-C/C)” value in data set [4] is recorded as 11%; in data set [5], 2%; in data set [6] it was 17%; in [7], 5%; in data set [14], 32%; in data set [15], 9%. The “Growth delay (T-C/C)” value in data set [16] was found to be 21%. Besides, the Tumor weight in data set [8] is reported as 75%; in data set [9], 79%; in data set [10] it was 81%; in data set [11], 63%; in [12], 54%; in data set [13] it was 89%. The Tumor weight in data set [19] was determined as 60%. The Toxic deaths is 0 in data set [17]; 2 in [18]; 0 in [20]; 1 in [21]; 0 in [22]; 2 in [23]. Further, in data set [28], the Toxic deaths was determined as 0. In data set [24], the “MID log LC50” value turned out to be 6.85 M. Moreover, the results for the Score in data set [25], in [26] and in data set [27] were 12, 20 and 8, respectively.

On to `CC(=O)N[C@@H]1[C@H](OCc2ccccc2)OC(CO)C(O)[C@H]1OCC(=O)N[C@H](C)C(=O)N[C@H](CCC(=O)OCCNC(=O)c1cccc2c(=O)c3ccccc3[nH]c12)C(N)=O` (stereo partly specified), for which the IA entry in data set [1], in [2] and in data set [3] was “inactive” each time.

As for `CC(=O)N[C@@H]1[C@H](OCc2ccccc2)OC(CO)C(O)[C@H]1OC(C)C(=O)N[C@H](C)C(=O)N[C@H](CCC(=O)OCCCNC(=O)c1cccc2cc3ccccc3nc12)C(N)=O` (stereo partly specified), the IA result in data set [1], in data set [2] and in data set [3] was “inactive” each time.

For `CC(=O)N[C@@H]1[C@H](OCc2ccccc2)OC(CO)C(O)[C@H]1OCC(=O)N[C@H](C)C(=O)N[C@H](CCC(=O)OCCNC(=O)c1cccc2cc3ccccc3nc12)C(N)=O` (stereo partly specified), the IA result in data set [1], in data set [2] and in data set [3] was “inactive” in each case.

Turning to `CC(=O)N[C@@H]1[C@H](OCc2ccccc2)OC(CO)C(O)[C@H]1OC(C)C(=O)N[C@@H](C(=O)N[C@H](CCC(=O)OCCNC(=O)c1cccc2c(=O)c3ccccc3[nH]c12)C(N)=O)C(C)C` (stereo partly specified), the IA result in data set [1], in data set [2] and in [3] was “inactive” in each case.

Turning to `CC(=O)N[C@@H]1[C@H](OCc2ccccc2)OC(CO)C(O)[C@H]1OCC(=O)N[C@H](C)C(=O)N[C@H](CCC(=O)OCCCNC(=O)c1cccc2c(=O)c3ccccc3[nH]c12)C(N)=O` (stereo partly specified), the Cytotoxicity entry in data set [29], in data set [30] and in data set [31] was “Active” throughout. Further, in data set [24], the “MID log LC50” value is on record as 4.04 M.

On to `O=[N+]([O-])c1cccc2nc3ccccc3c(NCCO)c12`, for which the “MID log LC50” value in [24] stood at 5.9 M.

On to `CC(=O)N[C@@H]1[C@H](OCc2ccccc2)OC(CO)C(O)[C@H]1OC(C)C(=O)N[C@H](C)C(=O)N[C@H](CCC(=O)OCCCCNC(=O)c1cccc2cc3ccccc3nc12)C(N)=O` (stereo partly specified), for which the IA entry in [1], in data set [2] and in data set [3] was “inactive” throughout.

For the compound `CC(=O)N[C@@H]1[C@H](OCc2ccccc2)OC(CO)C(O)[C@H]1OC(C)C(=O)N[C@@H](C(=O)N[C@H](CCC(=O)OCCCNC(=O)c1cccc2cc3ccccc3nc12)C(N)=O)C(C)C` (stereo partly specified), the IA entry in data set [1], in [2] and in data set [3] was “inactive” each time.
